Source: ChEMBL document CHEMBL1121748, “Antimycotic imidazoles. 5. Synthesis and antimycotic properties of 1-[[2-aryl-4-(arylalkyl)-1,3-dioxolan-2-yl]methyl]-1H-imidazoles” (1981)

Tests used:
Microsporum canis = experiment: Antifungal activity against Microsporum canis; format: functional
Cryptococcus neoformans = experiment: Antifungal activity against Cryptococcus neoformans; format: functional
Streptococcus pyogenes = experiment: Antibacterial activity against Streptococcus pyogenes; format: functional
[1] = test system: Trichophyton mentagrophytes; experiment: Compound was tested for antifungal activity against Trichophyton mentagrophytes
[2] = Ratio of animals cured to that of animals infected, tested in vivo for antifungal activity against vaginal candidosis in rat; 1/2
[3] = test system: Staphylococcus haemolyticus; experiment: Antibacterial against Staphylococcus hemolyticus; format: functional
Mucor = experiment: Antifungal activity against Mucor species; format: functional
Candida tropicalis = experiment: Antifungal activity against Candida tropicalis; format: functional
Aspergillus fumigatus = experiment: Antifungal activity against Aspergillus fumigatus; format: functional
Saprolegnia [4] = experiment: Antifungal activity against Saprolegnia species; format: functional
Trichophyton rubrum = experiment: Antifungal activity against Trichophyton rubrum; format: functional
Candida albicans = experiment: Antifungal activity against Candida albicans; format: functional
Phialophora verrucosa [5] = experiment: Antifungal activity against Phialophora verrucosa; format: functional
[6] = test system: Erysipelothrix rhusiopathiae; experiment: Antibacterial activity against Erysipelothrix insidiosa; format: functional
Sporothrix schenckii = experiment: Antifungal activity against Sporothrix schenck ii; format: functional
Saprolegnia [7] = experiment: compound was tested for antifungal activity against Saprolegnia species; format: functional
[8] = Ratio of animals cured to that of animals infected, tested in vivo for antifungal activity against cutaneous candidosis in guinea pig; 0/2; format: functional
Trichophyton benhamiae = experiment: Antifungal activity against Trichophyton mentagrophytes; format: functional, trychophyton mentagrophytes
[9] = Ratio of animals cured to that of animals […], Tested in vivo for antifungal activity against vaginal candidosis in rat; 2/4; format: functional
[10] = Ratio of animals cured to that of animals infected, tested in vivo for antifungal activity against vaginal candidosis in rat; 0/2
[11] = Ratio of animals cured to that of animals infected, tested in vivo for antifungal activity against cutaneous candidosis in guinea pig; 3/4; format: functional
[12] = Ratio of animals cured to that of animals infected, tested in vivo for antifungal activity against cutaneous candidosis in guinea pig; 2/2; format: functional
[13] = Ratio of animals cured to that of animals […], Tested in vivo for antifungal activity against vaginal candidosis in rat; 1/2; format: functional
[14] = Ratio of animals cured to that of animals infected, tested in vivo for antifungal activity against vaginal candidosis in rat; 0/2; format: functional
Procedure, shortened: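 Rat experimental vaginal candidosis. Compounds were given orally as a suspension in polyethylene glycol 200 at 10 mg/kg/day for 14 consecutive days.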

[15] = Ratio of animals cured to that of animals infected, tested in vivo for antifungal activity against cutaneous candidosis in guinea pig; 1/2; format: functional
Phialophora verrucosa [16] = experiment: compound was tested for antifungal activity against Phialophora verrucosa; format: functional
[17] = Ratio of animals cured to that of animals […], Tested in vivo for antifungal activity against vaginal candidosis in rat; 0/2; format: functional
[18] = Ratio of animals cured to that of animals infected, tested in vivo for antifungal activity against vaginal candidosis in rat; 2/4
[19] = Ratio of animals cured to that of animals infected, tested in vivo for antifungal activity against cutaneous candidosis in guinea pig; 4/13; format: functional
[20] = Ratio of animals cured to that of animals […], Tested in vivo for antifungal activity against vaginal candidosis in rat; 0/6; format: functional

SMILES	Inhibition (Microsporum canis)	Inhibition (Cryptococcus neoformans)	Inhibition (Streptococcus pyogenes)	Inhibition [3]	Inhibition (Mucor)	Inhibition (Candida tropicalis)	Inhibition (Aspergillus fumigatus)	Inhibition (Saprolegnia [4])	Inhibition (Trichophyton rubrum)	Inhibition (Candida albicans)	Inhibition (Phialophora verrucosa [5])	Inhibition [6]	Inhibition (Sporothrix schenckii)	Ratio [8]	Inhibition (Trichophyton benhamiae)	also measured
Cc1ccc(C2COC(Cn3ccnc3)(c3ccc(Br)cc3)O2)cc1 (configuration not stated)	<1 µg/mL	10 µg/mL	10 µg/mL	10 µg/mL	10 µg/mL	>100 µg/mL	<1 µg/mL	100 µg/mL	<1 µg/mL	10 µg/mL	100 µg/mL	1 µg/mL	100 µg/mL	–	–	Inhibition [1]: 10 µg/mL; Ratio [2]: 1
Clc1ccc(C2COC(Cn3ccnc3)(c3ccccc3)O2)c(Cl)c1 (configuration not stated)	10 µg/mL	10 µg/mL	1 µg/mL	10 µg/mL	100 µg/mL	>100 µg/mL	10 µg/mL	–	<1 µg/mL	>100 µg/mL	100 µg/mL	10 µg/mL	10 µg/mL	0	<1 µg/mL	Inhibition (Saprolegnia [7]): 100 µg/mL
COc1ccc(CCC2COC(Cn3ccnc3)(c3ccc(Cl)cc3Cl)O2)cc1 (configuration not stated)	1 µg/mL	1 µg/mL	<1 µg/mL	100 µg/mL	100 µg/mL	10 µg/mL	<1 µg/mL	100 µg/mL	<1 µg/mL	100 µg/mL	100 µg/mL	<1 µg/mL	10 µg/mL	0	<1 µg/mL	Ratio [9]: 0.5
Clc1ccc(C2(Cn3ccnc3)OCC(c3ccc(Br)cc3)O2)c(Cl)c1 (configuration not stated)	<1 µg/mL	<1 µg/mL	1 µg/mL	10 µg/mL	10 µg/mL	10 µg/mL	<1 µg/mL	100 µg/mL	<1 µg/mL	100 µg/mL	100 µg/mL	1 µg/mL	10 µg/mL	–	<1 µg/mL	Ratio [10]: 0; Ratio [11]: 0.75
Clc1ccc(C2(Cn3ccnc3)OCC(c3ccccc3Cl)O2)cc1 (configuration not stated)	10 µg/mL	10 µg/mL	1 µg/mL	10 µg/mL	100 µg/mL	>100 µg/mL	100 µg/mL	10 µg/mL	<1 µg/mL	>100 µg/mL	100 µg/mL	1 µg/mL	>1 µg/mL	–	<1 µg/mL	Ratio [12]: 2; Ratio [13]: 1
Clc1ccc(C2COC(Cn3ccnc3)(c3ccccc3)O2)cc1 (configuration not stated)	<1 µg/mL	10 µg/mL	1 µg/mL	100 µg/mL	100 µg/mL	100 µg/mL	10 µg/mL	100 µg/mL	<1 µg/mL	>100 µg/mL	100 µg/mL	1 µg/mL	10 µg/mL	–	<1 µg/mL	Ratio [14]: 0; Ratio [15]: 1
Clc1ccc(C2(Cn3ccnc3)OCC(CCc3ccccc3)O2)c(Cl)c1 (configuration not stated)	<1 µg/mL	<1 µg/mL	<1 µg/mL	10 µg/mL	10 µg/mL	10 µg/mL	<1 µg/mL	100 µg/mL	<1 µg/mL	100 µg/mL	–	<1 µg/mL	<1 µg/mL	–	<1 µg/mL	Inhibition (Phialophora verrucosa [16]): 100 µg/mL; Ratio [17]: 0
Clc1ccc(CCC2COC(Cn3ccnc3)(c3ccc(Cl)cc3Cl)O2)cc1 (configuration not stated)	1 µg/mL	<1 µg/mL	<1 µg/mL	10 µg/mL	10 µg/mL	10 µg/mL	10 µg/mL	100 µg/mL	1 µg/mL	10 µg/mL	100 µg/mL	<1 µg/mL	1 µg/mL	0	<1 µg/mL	Ratio [18]: 2
Fc1ccc(C2COC(Cn3ccnc3)(c3ccc(Br)cc3)O2)cc1 (configuration not stated)	<1 µg/mL	10 µg/mL	<1 µg/mL	100 µg/mL	<1 µg/mL	100 µg/mL	<1 µg/mL	100 µg/mL	<1 µg/mL	100 µg/mL	100 µg/mL	10 µg/mL	10 µg/mL	–	<1 µg/mL	Ratio [18]: 2; Ratio [15]: 0.5
Clc1ccc(COC(Cn2ccnc2)c2ccc(Cl)cc2Cl)c(Cl)c1 (configuration not stated) [MICONAZOLE]	1 µg/mL	1 µg/mL	<1 µg/mL	10 µg/mL	>100 µg/mL	100 µg/mL	10 µg/mL	10 µg/mL	<1 µg/mL	10 µg/mL	100 µg/mL	<1 µg/mL	1 µg/mL	–	<1 µg/mL	Ratio [19]: 0.31; Ratio [20]: 0
